Experimental data from different studies.
Protocols differ between the studies behind these lines.
Target: Death-associated protein kinase 1 (DAPK1, Homo sapiens, UniProt P53355)

SMILES | read-out | mode | method | tested at | measurement | result
CS(=O)(=O)NCC[C@H](NC(=O)c1cncc2c1cnn2-c1ccc(F)cc1)c1ccnc(S(C)(=O)=O)c1 | cell-free assay | – | competition with immobilised ligand | 1 µM | remaining binding | 100%
FC(F)c1nc2ccccc2n1-c1nc(N2CCOCC2)nc(N2CCOCC2)n1 | enzyme activity | inhibitor | – | 10 µM | remaining activity | 75%
Cc1sc(C(=O)NC2COC2)cc1-n1cc(NC(=O)Nc2c(F)cccc2Cl)cn1 | enzyme activity | inhibitor | – | 10 µM | remaining activity | 104%
CNC(=O)c1cc(Oc2ccc(NC(=O)Nc3ccc(Cl)c(C(F)(F)F)c3)cc2)ccn1 | enzyme activity | inhibitor | – | 10 µM | inhibition | 12%
CCOC(=O)c1cc2cc(-c3cc(C(=O)NCc4ccc(C(=O)O)cc4)nn3C)ccc2[nH]1 | cell-free assay | – | competition with immobilised ligand | 0.1 µM | remaining binding | 84%
CC(C)(O)[C@H]1CC[C@H](Nc2ccc3ncc(-c4cccc(C(F)(F)F)c4)n3n2)CC1 | enzyme activity | inhibitor | – | 1 µM | remaining activity | 110%
Cc1cnc(NC2CCOCC2)nc1-n1cnc(C(=O)NC(CN)c2cc(F)cc(Cl)c2)c1 (stereo not shown) | enzyme activity | inhibitor | radiometric | 1 µM | remaining activity | 96%
O=C(Nc1cnc(Oc2ccc(F)cc2)nc1)N1CCc2ncccc2[C@@H]1c1ccc(F)cc1 | cell-free assay | – | competition with immobilised ligand | 1 µM | remaining binding | 78%
C[S+]([O-])c1ccc(-c2nc(-c3ccncc3)c(-c3ccc(F)cc3)[nH]2)cc1 (stereo not shown) | cell-free assay | – | – | 0.5 µM | remaining signal | 90.3%
CC(C)(C)c1nc2c(s1)c1nc(N)ncc1c1ccc(NS(=O)(=O)c3c(F)cccc3F)c(F)c12 | enzyme activity | inhibitor | radiometric | 1 µM | remaining activity | 79%
Cc1nc(N2CC[C@@H](O)C2)ncc1-c1cc(C(F)(F)F)cc2[nH]ncc12 | binding | – | competition with immobilised ligand | 1 µM | remaining binding | 89%
FC(F)(F)Oc1cccc(-c2cnc3ccc(-c4ccncc4)nn23)c1 | enzyme activity | inhibitor | radiometric | 1 µM | activity vs control | 101%
CCCCN(CCCC)C(=O)CN1C[C@@H](c2cc(OC)c3c(c2)OCO3)[C@H](C(=O)O)[C@H]1CC(C)(C)CCC | cell-free assay | – | competition with immobilised ligand | 1 µM | remaining binding | 82.8%
Cc1ccc(NC(=O)c2ccc(CN3CCN(C)CC3)cc2)cc1Nc1nc(-c2cccnc2)cs1 | cell-free assay | – | – | 0.5 µM | remaining signal | 97.5%
CC/C(=N\NC(=O)NCc1cccc(O)c1)c1ccc(O)c(C)c1O | enzyme activity | inhibitor | – | 0.1 µM | inhibition | -1.6%
COc1cc(Nc2cnc(C#N)c(O[C@H](C)CN(C)C)n2)ncc1-c1cnn(C)c1 | enzyme activity | inhibitor | radiometric | 10 µM | remaining activity | 98%
Nc1nc(Nc2ccc(S(N)(=O)=O)cc2)nn1C(=O)c1c(F)cccc1F | cell-free assay | – | – | 0.5 µM | remaining signal | 93.8%
CN(C)C1CCN(CC#Cc2nn(C3CCCC3)c3nc(NCc4ccccc4)ncc23)C1 (stereo not shown) | enzyme activity | inhibitor | FRET | 0.1 µM | inhibition | 1%
Cc1ccc(NC(=O)c2ccc(C)c(C(F)(F)F)c2)cc1C#Cc1nn(C2CCC(O)CC2)c2ncnc(N)c12 (stereo not shown) | cell-free assay | – | – | 10 µM | remaining signal | 97%
CCN(CC)CCNC(=O)c1c(C)[nH]c(/C=C2\C(=O)Nc3ccc(F)cc32)c1C | cell-free assay | – | – | 0.5 µM | remaining signal | 66.9%
C[C@@H]1CN(c2cc(-c3nn(C)c4ccc(OC5(C)CC5)cc34)ncn2)C[C@H](C)O1 | cell-free assay | – | competition with immobilised ligand | 1 µM | remaining binding | 100%
Cc1ccc(Nc2nccc(N(C)c3ccc4c(C)n(C)nc4c3)n2)cc1S(N)(=O)=O | enzyme activity | inhibitor | – | 10 µM | inhibition | 12%
Cn1c(=O)n(-c2ccc(C(C)(C)C#N)cc2)c2c3cc(-c4cnc5ccccc5c4)ccc3ncc21 | enzyme activity | inhibitor | – | 10 µM | remaining activity | 107%
CCCOc1ccc(OC)c(F)c1C(=O)c1ccc(C(=O)N[C@@H]2CNC[C@H]2NC(=O)c2ccc3[nH]ncc3c2)cc1 | enzyme activity | inhibitor | – | 10 µM | remaining activity | 81%
Cc1noc([C@H]2C[C@@H](c3ccc(C(F)(F)F)cc3)CN(C(=O)N3CCS(=O)(=O)C3)C2)n1 | cell-free assay | – | competition with immobilised ligand | 1 µM | remaining binding | 100%
Cc1cc(NC(=O)c2cccc3cc(-c4cccc5[nH]nc(N)c45)ccc23)ccc1F | enzyme activity | inhibitor | – | 0.1 µM | activity vs control | 88%
C[C@@]1(Cc2ccc(C#N)cc2)C(=O)N(c2cc(Cl)cc(Cl)c2)c2ncc(C(=O)NC3(c4nc(C5CCC5)no4)CC3)n21 | cell-free assay | – | competition with immobilised ligand | 1 µM | remaining binding | 100%
CCN(CC)c1ccc(C2=NNC(=O)CC2C)cc1[N+](=O)[O-] (stereo not shown) | enzyme activity | inhibitor | – | 10 µM | remaining activity | 105%
